In ChEMBL document CHEMBL1144026, “Synthesis and anticonvulsant evaluation of N-substituted isoquinoline AMPA receptor antagonists” (2008):
Calls of active or inactive are those of the source. No cut-off for these calls is given here.

What was measured:
Mus musculus [1] = species: Mus musculus; assay: Anticonvulsant activity against audiogenic clonus seizures in DBA/2 mouse after 30 mins; format: functional; conditions: DBA/2, 0.5 h
In short: (§1)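 DBA/2 mice aged 22 to 25 days, of either sex, in groups of 10. Dosed ip (0.1 mL/10 g) as a fresh solution in 50% DMSO/50% saline, or given vehicle. After 30 min, 60 s habituation under a dome, then 12–16 kHz, 109 dB sound for 60 s or until tonic extension. Seizure phase incidence and latency were scored. ED50 (≥32 animals, 95% confidence limits) by Litchfield–Wilcoxon.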

Mus musculus [2] = species: Mus musculus; assay: Anticonvulsant activity against audiogenic tonus seizures in DBA/2 mouse after 30 mins; format: functional; conditions: DBA/2, 0.5 h; in short: as §1
[3] = (§2) Reduction in AMPA-mediated current in CA1 pyramidal neurons of Wistar rat at 50 uM after 5 mins by patch clamp technique; format: functional, Pyramidal neuron; set-up: scale not given: the % may be the effect or the level left
In short: (§3)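 Whole-cell patch clamp of single CA1 pyramidal neurons; pipette 1.5–3 MΩ, K-gluconate-based intracellular solution. (S)-AMPA 5 μM pulsed for 5 s by fast solution changer; test agent bath-perfused 5 min. Peak amplitude minus baseline and current duration from ≥3 consecutive responses per neuron, control vs drug; unpaired t test per neuron, Wilcoxon matched pairs across neurons.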

Pyramidal neuron = assay: as §2; format: functional; in short: as §3

Row | SMILES | ED50 (Mus musculus [1]) [µmol/kg] | ED50 (Mus musculus [2]) [µmol/kg] | Activity [3] [%] | Activity (Pyramidal neuron)
1 | COc1cc2c(cc1OC)C(c1ccccc1)N(C(=O)C(=O)N1CCOCC1)CC2 (stereo unspecified) | > 100 | 72.1 | – | –
2 | COc1cc2c(cc1OC)C(c1ccc(Br)cc1)N(C(=O)CN1CCCCC1)CC2 (stereo unspecified) | 12.7 | 8.17 | – | –
3 | COc1cc2c(cc1OC)C(c1ccc(F)cc1)N(C(=O)C(=O)N1CCOCC1)CC2 (stereo unspecified) | > 100 | 90.2 | – | –
4 | CCN(CC)C(=O)C(=O)N1CCc2cc(OC)c(OC)cc2C1c1ccc(Cl)cc1 (stereo unspecified) | 75.9 | 67.7 | – | –
5 | COc1cc2c(cc1OC)C(c1ccc(Br)cc1)N(C(=O)C(=O)N1CCCCC1)CC2 (stereo unspecified) | 60.5 | 41.6 | – | –
6 | COc1cc2c(cc1OC)C(c1ccc(Br)cc1)N(C(=O)C(=O)N1CCOCC1)CC2 (stereo unspecified) | > 100 | > 100 | – | –
7 | COc1cc2c(cc1OC)C(c1ccccc1)N(C(=O)C(=O)N1CCCCC1)CC2 (stereo unspecified) | 98.1 | 55.3 | – | –
8 | COc1cc2c(cc1OC)C(c1ccccc1)N(C(=O)C(=O)N1CCCC1)CC2 (stereo unspecified) | > 100 | 54.6 | – | –
9 | CCN(CC)C(=O)C(=O)N1CCc2cc(OC)c(OC)cc2C1c1ccccc1 (stereo unspecified) | 65.1 | 53.3 | – | –
10 | COc1cc2c(cc1OC)C(c1ccc(F)cc1)N(C(=O)C(=O)N1CCCC1)CC2 (stereo unspecified) | > 100 | 73 | – | –
11 | COc1cc2c(cc1OC)C(c1ccc(Cl)cc1)N(C(=O)C(=O)N1CCCC1)CC2 (stereo unspecified) | 58.1 | 37.2 | – | –
12 | COc1cc2c(cc1OC)C(c1ccc(Cl)cc1)N(C(=O)C(=O)N1CCCCC1)CC2 (stereo unspecified) | 88.4 | 65.3 | – | –
13 | CCN(CC)C(=O)C(=O)N1CCc2cc(OC)c(OC)cc2C1c1ccc(F)cc1 (stereo unspecified) | > 100 | > 100 | – | –
14 | COc1cc2c(cc1OC)C(c1ccc(Br)cc1)N(C(=O)C(=O)N1CCCC1)CC2 (stereo unspecified) | 89.2 | 45.4 | – | –
15 | CCN(CC)C(=O)C(=O)N1CCc2cc(OC)c(OC)cc2C1c1ccc(Br)cc1 (stereo unspecified) | > 100 | > 100 | – | –
16 | COc1cc2c(cc1OC)C(c1ccc(F)cc1)N(C(=O)C(=O)N1CCCCC1)CC2 (stereo unspecified) | 44.6 | 38.7 | 60 | –
17 | COc1cc2c(cc1OC)C(c1ccc(Cl)cc1)N(C(=O)C(=O)N1CCOCC1)CC2 (stereo unspecified) | 91 | 46.9 | – | –
18 | CC1=NN=C(c2ccc(N)cc2)c2cc3c(cc2C1)OCO3 | – | – | – | Active
